Laboratory results published in ChEMBL document CHEMBL1138182, “Structure activity relationships of 5-, 6-, and 7-methyl-substituted azepan-3-one cathepsin K inhibitors” (J Med Chem, 2006).

Assays:
[1] = Protein binding in plasma; type: ADME, cell-free; settings: rat, read-out: PPB (converted)
Summary of the method: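 Rat plasma; binding determined by equilibrium dialysis or ultrafiltration.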

Osteoclast = assay: Effect on collagen […] in osteoclast bone resorption assay; type: functional, cell-based; settings: Homo sapiens
Summary of the method: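 Human osteoclastoma-derived osteoclasts on bovine cortical bone slices, incubated 48 h with a range of compound concentrations. Type-I collagen C-telopeptide release measured by ELISA.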

[2] = Permeability in artificial membrane; type: ADME, cell membranes; settings: PAMPA; read-out: permeability
Cathepsin S = Cathepsin S (Homo sapiens, UniProt P25774); assay: Inhibition of human cathepsin S; settings: read-out: Ki app
Sequence of Cathepsin S (P25774 whole entry): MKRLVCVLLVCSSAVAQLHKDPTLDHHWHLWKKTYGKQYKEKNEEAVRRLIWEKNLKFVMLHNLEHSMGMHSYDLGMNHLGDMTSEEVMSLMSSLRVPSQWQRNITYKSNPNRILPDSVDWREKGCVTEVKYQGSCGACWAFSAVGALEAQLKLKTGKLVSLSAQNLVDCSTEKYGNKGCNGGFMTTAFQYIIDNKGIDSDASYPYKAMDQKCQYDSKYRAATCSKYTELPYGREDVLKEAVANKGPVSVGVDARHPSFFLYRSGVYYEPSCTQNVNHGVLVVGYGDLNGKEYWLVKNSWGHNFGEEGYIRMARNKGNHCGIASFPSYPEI

Cathepsin K [3] = biological target: T1, Cathepsin K (Homo sapiens, UniProt P43235); assay: Inhibition of human cathepsin K; settings: read-out: Ki app
T1 sequence (P43235 whole entry): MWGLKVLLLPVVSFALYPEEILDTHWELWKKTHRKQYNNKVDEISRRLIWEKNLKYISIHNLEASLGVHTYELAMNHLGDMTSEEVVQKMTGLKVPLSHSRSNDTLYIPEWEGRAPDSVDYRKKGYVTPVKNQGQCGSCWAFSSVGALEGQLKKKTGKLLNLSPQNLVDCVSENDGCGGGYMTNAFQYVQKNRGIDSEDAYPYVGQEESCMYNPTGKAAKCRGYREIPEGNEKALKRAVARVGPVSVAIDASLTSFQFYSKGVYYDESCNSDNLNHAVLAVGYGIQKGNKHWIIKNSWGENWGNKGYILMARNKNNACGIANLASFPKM

[4] = Permeability in MDCK cells at 10 uM; type: ADME, cell-based, Canis lupus familiaris; settings: dog, read-out: permeability
Summary of the method: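 MDCK cells at passage 60-80, grown in MEM + 10% FBS at 37 °C, 5% CO2, seeded on Transwells and assayed 3 days after seeding. After ~1 h equilibration in HBSS with 25 mM glucose and 25 mM HEPES, 10 µM compound (1% DMSO final) was added apically. Basolateral concentration measured by LC/MS/MS over 3600 s, Papp calculated, duplicates, propranolol and mannitol controls.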

[5] = Clearance in iv dosed Sprague-Dawley rat; type: ADME, organism-based; settings: in vivo
Summary of the method: (§1)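 Male Sprague-Dawley rats, n = 3, iv/po crossover. Dosed iv as a 1-2 mg/kg 0.5-h infusion through an indwelling femoral vein catheter, then 2-4 mg/kg oral gavage 2 days later. Vehicle: aqueous, <2% DMSO, <20% hydroxypropyl-β-cyclodextrin. Tail-vein plasma sampled at timed intervals, measured by LC/MS/MS (LLOQ 1.0-10 ng/mL). Noncompartmental analysis.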

Cathepsin K [6] = biological target: T2, Cathepsin K (Rattus norvegicus, UniProt O35186); assay: Inhibition of rat cathepsin K; settings: read-out: Ki app
T2 sequence (O35186 whole entry): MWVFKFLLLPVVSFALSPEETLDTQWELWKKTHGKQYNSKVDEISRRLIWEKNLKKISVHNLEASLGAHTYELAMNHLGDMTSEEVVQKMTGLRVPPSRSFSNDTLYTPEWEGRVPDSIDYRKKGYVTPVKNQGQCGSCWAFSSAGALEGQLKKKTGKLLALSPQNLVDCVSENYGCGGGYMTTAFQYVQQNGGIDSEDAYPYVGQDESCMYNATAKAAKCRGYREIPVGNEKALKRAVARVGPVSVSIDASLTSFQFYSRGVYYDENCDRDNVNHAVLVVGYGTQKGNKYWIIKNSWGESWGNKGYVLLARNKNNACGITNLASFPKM
Summary of the method: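 Recombinant enzyme; fluorogenic peptide substrate (typically Cbz-Phe-Arg-AMC) in 100 mM sodium acetate pH 5.5 with 20 mM cysteine and 5 mM EDTA, ambient temperature. Reaction started by adding enzyme to inhibitor plus substrate at variable inhibitor concentrations; AMC fluorescence (ex 360, em 460 nm) followed as progress curves. Ki,app obtained by fitting to the competitive velocity equation or the slow-binding progress-curve equation.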

[7] = Volume of distribution in iv dosed Sprague-Dawley rat; type: ADME, organism-based; settings: in vivo, read-out: Vdss; summary of the method: as §1
[8] = Oral bioavailability in Sprague-Dawley rat; type: ADME, organism-based; settings: in vivo; summary of the method: as §1
[9] = Half life in iv dosed Sprague-Dawley rat; type: ADME, organism-based; settings: in vivo; summary of the method: as §1
Cathepsin B = Cathepsin B (Homo sapiens, UniProt P07858); assay: Inhibition of human cathepsin B; settings: read-out: Ki app
Summary of the method: (§2)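 Recombinant human enzyme with fluorogenic substrate, typically Cbz-Phe-Arg-AMC, in 100 mM sodium acetate pH 5.5 with 20 mM cysteine and 5 mM EDTA, at ambient temperature. Enzyme added last to inhibitor plus substrate. AMC fluorescence read at ex 360/em 460. Progress curves at variable inhibitor concentrations were fitted for Ki,app, by competitive velocity equation or slow-binding exponential.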

[10] = Half life in iv dosed cynomolgus monkey; type: ADME, organism-based, Macaca fascicularis; settings: in vivo
Summary of the method: (§3)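 Cynomolgus monkeys (male, n = 3) in an iv × po crossover. Dosed by 1-h iv infusion of 1-2 mg/kg via temporary saphenous vein catheter, then 2-4 mg/kg oral gavage 7 days later. Vehicle: aqueous <2% DMSO, <20% hydroxypropyl-β-cyclodextrin. Femoral-vein plasma measured by LC/MS/MS, LLOQ 1.0-10 ng/mL. Parameters by noncompartmental methods.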

[11] = Clearance in iv dosed cynomolgus monkey; type: ADME, organism-based, Macaca fascicularis; settings: in vivo; summary of the method: as §3
Cathepsin L2 = biological target: T3, Cathepsin L2 (Homo sapiens, UniProt O60911); assay: Inhibition of human cathepsin V; settings: read-out: Ki app; summary of the method: as §2
T3 sequence (O60911 whole entry): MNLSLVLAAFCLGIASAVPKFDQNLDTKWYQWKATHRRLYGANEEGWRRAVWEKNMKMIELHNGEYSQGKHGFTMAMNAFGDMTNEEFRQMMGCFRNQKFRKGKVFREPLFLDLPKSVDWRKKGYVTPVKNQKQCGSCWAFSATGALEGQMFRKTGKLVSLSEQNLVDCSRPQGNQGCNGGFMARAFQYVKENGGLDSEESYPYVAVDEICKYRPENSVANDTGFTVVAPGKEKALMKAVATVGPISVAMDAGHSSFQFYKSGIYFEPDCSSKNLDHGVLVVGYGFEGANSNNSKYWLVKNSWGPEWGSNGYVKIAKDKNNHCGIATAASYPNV

[12] = Oral bioavailability in cynomolgus monkey; type: ADME, organism-based, Macaca fascicularis; settings: in vivo; summary of the method: as §3
[13] = Volume of distribution in iv dosed cynomolgus monkey; type: ADME, organism-based, Macaca fascicularis; settings: in vivo, read-out: Vdss; summary of the method: as §3

**Q.** Which fraction unbound [1] does the source give for CC(C)C[C@H](NC(=O)c1cc2ccccc2o1)C(=O)N[C@H]1C[C@H](C)CN(S(=O)(=O)c2ccccn2)CC1=O here?
**A.** 0.044

**Q.** What about the IC50 (Osteoclast) of the same compound?
**A.** 35 nM

**Q.** What about the Papp [2] of the same compound?
**A.** 56 ×10⁻⁶ cm/s

**Q.** What about the Ki (Cathepsin S) of the same compound?
**A.** 5.8 nM

**Q.** And the Ki (Cathepsin K [3])?
**A.** 0.14 nM

**Q.** And the Papp at 10 µM [4]?
**A.** 49 ×10⁻⁶ cm/s

**Q.** And the clearance [5]?
**A.** 34.4 mL/min/kg

**Q.** And the Ki (Cathepsin K [6])?
**A.** 73 nM

**Q.** What about the Vd [7] of the same compound?
**A.** 1.46 L/kg

**Q.** And the bioavailability [8]?
**A.** 26.2%

**Q.** What about the half-life [9] of the same compound?
**A.** 51.6 min

**Q.** Which Ki (Cathepsin S) does the source give for CC(C)C[C@H](NC(=O)c1cc2ccccc2o1)C(=O)N[C@@H]1CC[C@H](C)N(S(=O)(=O)c2ccccn2)CC1=O here?
**A.** 110 nM

**Q.** What about the Ki (Cathepsin K [6]) of the same compound?
**A.** 790 nM

**Q.** For CC(C)C[C@H](NC(=O)c1cc2ccccc2o1)C(=O)N[C@H]1CC[C@H](C)N(S(=O)(=O)c2ccccn2)CC1=O, which Ki (Cathepsin S) is on record?
**A.** 42 nM

**Q.** And the Ki (Cathepsin K [6])?
**A.** 680 nM

**Q.** For CC(C)C[C@H](NC(=O)c1cc2ccccc2o1)C(=O)N[C@@H]1C[C@@H](C)CN(S(=O)(=O)c2ccccn2)CC1=O, which Ki (Cathepsin S) is on record?
**A.** 300 nM

**Q.** And the Ki (Cathepsin K [3])?
**A.** 30 nM

**Q.** And the Ki (Cathepsin K [6])?
**A.** > 1000 nM

**Q.** With CC(C)C[C@H](NC(=O)c1cc2ccccc2o1)C(=O)N[C@H]1C[C@@H](C)CN(S(=O)(=O)c2ccccn2)CC1=O as the compound, how does the Ki (Cathepsin S) read?
**A.** 350 nM

**Q.** What about the Ki (Cathepsin K [3]) of the same compound?
**A.** 29 nM

**Q.** What about the Ki (Cathepsin K [6]) of the same compound?
**A.** > 1000 nM

**Q.** With CC(C)C[C@H](NC(=O)c1cc2ccccc2o1)C(=O)N[C@H]1C(=O)CN(S(=O)(=O)c2ccccn2)CC[C@H]1C as the compound, how does the Ki (Cathepsin K [3]) read?
**A.** 42 nM

**Q.** What about the Ki (Cathepsin B) of the same compound?
**A.** > 1000 nM

**Q.** Which Ki (Cathepsin K [3]) does the source give for CC(C)C[C@H](NC(=O)c1cc2ccccc2o1)C(=O)N[C@H]1C(=O)CN(S(=O)(=O)c2ccccn2)CC[C@@H]1C here?
**A.** 19 nM

**Q.** What about the Ki (Cathepsin B) of the same compound?
**A.** > 1000 nM

**Q.** For CC(C)C[C@H](NC(=O)c1cc2ccccc2o1)C(=O)N[C@@H]1C(=O)CN(S(=O)(=O)c2ccccn2)CC[C@@H]1C, which fraction unbound [1] is on record?
**A.** 0.053

**Q.** What about the IC50 (Osteoclast) of the same compound?
**A.** 20 nM

**Q.** And the Papp [2]?
**A.** 68 ×10⁻⁶ cm/s

**Q.** What about the Ki (Cathepsin K [3]) of the same compound?
**A.** 0.0099 nM

**Q.** What about the Ki (Cathepsin B) of the same compound?
**A.** 32 nM

**Q.** What about the Papp at 10 µM [4] of the same compound?
**A.** 55 ×10⁻⁶ cm/s

**Q.** And the clearance [5]?
**A.** 80.5 mL/min/kg

**Q.** What about the Vd [7] of the same compound?
**A.** 4.7 L/kg

**Q.** And the bioavailability [8]?
**A.** < 5.4%

**Q.** What about the half-life [9] of the same compound?
**A.** 58.5 min

**Q.** With CC(C)C[C@H](NC(=O)c1cc2ccccc2o1)C(=O)N[C@@H]1C[C@H](C)CN(S(=O)(=O)c2ccccn2)CC1=O as the compound, how does the Ki (Cathepsin S) read?
**A.** 8.3 nM

**Q.** And the Ki (Cathepsin K [3])?
**A.** 4.5 nM

**Q.** And the Ki (Cathepsin K [6])?
**A.** 660 nM

**Q.** For CC(C)C[C@H](NC(=O)c1cc2ccccc2o1)C(=O)N[C@H]1CCCN(S(=O)(=O)c2ccccn2)CC1=O, which fraction unbound [1] is on record?
**A.** 0.03

**Q.** And the IC50 (Osteoclast)?
**A.** 63 nM

**Q.** And the Papp [2]?
**A.** 53 ×10⁻⁶ cm/s

**Q.** What about the half-life [10] of the same compound?
**A.** 36.5 min

**Q.** What about the clearance [11] of the same compound?
**A.** 13.9 mL/min/kg

**Q.** And the Papp at 10 µM [4]?
**A.** 57 ×10⁻⁶ cm/s

**Q.** And the Ki (Cathepsin L2)?
**A.** 1.8 nM

**Q.** And the bioavailability [12]?
**A.** 7.3%

**Q.** What about the Vd [13] of the same compound?
**A.** 0.72 L/kg

**Q.** What does the source list for CC(C)C[C@H](NC(=O)c1cc2ccccc2o1)C(=O)N[C@H]1CC[C@@H](C)N(S(=O)(=O)c2ccccn2)CC1=O [RELACATIB]?
**A.** fraction unbound [1]: 0.032; IC50 (Osteoclast): 22 nM; Papp [2]: 47 ×10⁻⁶ cm/s; half-life [10]: 168 min; clearance [11]: 11.7 mL/min/kg; Ki (Cathepsin S): 1.6 nM; Ki (Cathepsin B): 13 nM; Papp at 10 µM [4]: 47 ×10⁻⁶ cm/s; clearance [5]: 19.5 mL/min/kg; Ki (Cathepsin K [6]): 8 nM; Ki (Cathepsin L2): 0.063 nM; Vd [7]: 1.79 L/kg; bioavailability [12]: 27.6%; bioavailability [8]: 89.4%; half-life [9]: 109 min; Vd [13]: 0.95 L/kg

**Q.** What does the source list for CC(C)C[C@H](NC(=O)c1cc2ccccc2o1)C(=O)N[C@@H]1CC[C@@H](C)N(S(=O)(=O)c2ccccn2)CC1=O?
**A.** Ki (Cathepsin S): 92 nM; Ki (Cathepsin K [6]): 430 nM

**Q.** With CC(C)C[C@H](NC(=O)c1cc2ccccc2o1)C(=O)N[C@@H]1C(=O)CN(S(=O)(=O)c2ccccn2)CC[C@H]1C as the compound, how does the Ki (Cathepsin K [3]) read?
**A.** 1.5 nM

**Q.** And the Ki (Cathepsin B)?
**A.** > 1000 nM
